The values below come from ChEMBL document CHEMBL1132930, “Characterization of the binding site of the histamine H(3) receptor. 2. Synthesis, in vitro pharmacology, and QSAR of a series of monosubstituted benzyl analogues of thioperamide” (J Med Chem, 2000).

For one assay, the target named is Histamine H3 receptor (Cavia porcellus, UniProt Q9JI35). Briefly: In vitro histamine H3 receptor antagonist activity was determined on guinea pig jejunum. The assay is classed as functional, tissue-based. To be noted: read-out: pA2 (converted). The method in brief: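 Guinea pig jejunum preparations, electrically stimulated to give contractile responses (acetylcholine release). H3 agonists inhibit these responses in a concentration-dependent way. Antagonist pA2 derived from that agonist inhibition, per a previously described method.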
Histamine H3 receptor, sequence (Q9JI35 whole entry): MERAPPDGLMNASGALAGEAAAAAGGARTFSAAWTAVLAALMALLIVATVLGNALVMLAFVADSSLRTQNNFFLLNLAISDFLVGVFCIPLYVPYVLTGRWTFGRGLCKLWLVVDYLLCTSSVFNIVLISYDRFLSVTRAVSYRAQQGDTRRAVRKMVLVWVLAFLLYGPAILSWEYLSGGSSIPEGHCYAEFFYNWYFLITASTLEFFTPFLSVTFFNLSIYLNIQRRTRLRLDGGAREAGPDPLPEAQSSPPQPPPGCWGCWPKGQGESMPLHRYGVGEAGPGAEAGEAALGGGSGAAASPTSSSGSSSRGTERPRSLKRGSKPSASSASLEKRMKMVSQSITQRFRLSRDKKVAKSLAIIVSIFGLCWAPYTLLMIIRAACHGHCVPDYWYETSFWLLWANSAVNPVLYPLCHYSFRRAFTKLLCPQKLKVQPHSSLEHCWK
With `S=C(NCc1ccc(I)cc1)N1CCC(c2c[nH]cn2)CC1`, the Kb is 166 nM. Take `S=C(NCc1cccc(Br)c1)N1CCC(c2c[nH]cn2)CC1`: the Kb is 33.9 nM. Turning to `Fc1cccc(C/N=C(\S)N2CCC(c3c[nH]cn3)CC2)c1`, the Kb is 363 nM. For the compound `Fc1ccc(C/N=C(\S)N2CCC(c3c[nH]cn3)CC2)cc1`, the Kb was 562 nM. As to `S=C(NCc1cccc(Cl)c1)N1CCC(c2c[nH]cn2)CC1`, the Kb was 38.9 nM. `S=C(NCc1ccccc1I)N1CCC(c2c[nH]cn2)CC1`: the Kb is 7.41 nM. In the case of `S=C(NCc1ccccc1Cl)N1CCC(c2cnc[nH]2)CC1`, the Kb was 6.17 nM.

For `S=C(NCc1ccccc1Br)N1CCC(c2c[nH]cn2)CC1`, the Kb was 14.5 nM. On to `S=C(NCc1ccc(Cl)cc1)N1CCC(c2c[nH]cn2)CC1`, for which the Kb was 61.7 nM. For `S=C(NCc1ccccc1)N1CCC(c2c[nH]cn2)CC1`, the Kb was 47.9 nM. With `Cc1ccccc1C/N=C(\S)N1CCC(c2c[nH]cn2)CC1`, the Kb is 95.5 nM. For `Fc1ccccc1C/N=C(\S)N1CCC(c2c[nH]cn2)CC1`, the Kb was 912 nM. Turning to `S=C(NCc1ccc(Br)cc1)N1CCC(c2c[nH]cn2)CC1`, the Kb is 339 nM. For the compound `CC(C)(C)c1ccccc1C/N=C(\S)N1CCC(c2c[nH]cn2)CC1`, the Kb was 28.8 nM.

On to `S=C(NCc1cccc(I)c1)N1CCC(c2c[nH]cn2)CC1`, for which the Kb is 15.8 nM.

In another assay the target is Histamine H3 receptor (Cavia porcellus) (UniProt Q9JI35). Particulars: Jejunum.
Histamine H3 receptor (Cavia porcellus), sequence (Q9JI35 whole entry): as above
With `C[C@@H](N)Cc1c[nH]cn1`, the pD2 was determined as 7.8.
